Measurements from article PMC3907283 (Nature, 2013).

Columns and labels:
Swi6 [1] = test: Swi6 self-association by sedimentation equilibrium/velocity AUC; assay type: binding, S. pombe; details: AUC, Supplementary Fig. 6
Swi6 [2] = test: SV AUC weighted average sedimentation coefficient; assay type: binding, S. pombe; details: [Swi6^WT] = 20μM
Swi6 [3] = target: T1, Swi6 (Schizosaccharomyces pombe, UniProt P40381); test: Swi6 self-association by sedimentation equilibrium/velocity AUC; assay type: binding, S. pombe; details: AUC
T1 sequence (P40381 1-328): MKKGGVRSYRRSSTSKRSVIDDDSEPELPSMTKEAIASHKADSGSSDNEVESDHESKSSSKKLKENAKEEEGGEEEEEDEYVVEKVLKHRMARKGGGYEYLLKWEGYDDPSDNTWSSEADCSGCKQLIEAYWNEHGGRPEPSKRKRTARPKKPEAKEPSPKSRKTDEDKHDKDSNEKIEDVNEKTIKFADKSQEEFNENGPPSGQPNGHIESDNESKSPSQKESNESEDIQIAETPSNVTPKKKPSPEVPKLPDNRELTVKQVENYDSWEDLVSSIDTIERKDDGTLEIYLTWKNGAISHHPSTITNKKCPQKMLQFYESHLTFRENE

Swi6 [4] = target: Swi6 (Schizosaccharomyces pombe, UniProt P40381, C121S/C124S/C310S); test: as above; assay type: binding, S. pombe; details: all three native cysteines mutated to serines; Supplementary Fig. 5
Swi6 (Schizosaccharomyces pombe, UniProt P40381, C121S/C124S/C310S), sequence (P40381 whole entry C121S/C124S/C310S): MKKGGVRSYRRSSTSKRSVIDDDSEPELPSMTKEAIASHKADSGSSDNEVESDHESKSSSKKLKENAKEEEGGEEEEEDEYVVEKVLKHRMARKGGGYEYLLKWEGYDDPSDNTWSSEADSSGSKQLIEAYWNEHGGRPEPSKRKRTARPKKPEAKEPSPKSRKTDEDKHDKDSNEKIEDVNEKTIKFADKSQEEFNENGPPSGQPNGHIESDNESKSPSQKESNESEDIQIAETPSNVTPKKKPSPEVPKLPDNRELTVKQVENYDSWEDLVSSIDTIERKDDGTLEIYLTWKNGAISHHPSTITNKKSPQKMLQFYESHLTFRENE

H3K9me3 tail peptide [5] = test: H3 tail peptide binding; details: Supplementary Fig. 5
Method in brief: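 Intrinsic Trp fluorescence (W104 in aromatic cage): 200nM Swi6 in 20mM HEPES pH 7.5, 150mM KCl, 1 mM DTT, titrated with H3 peptide (residues 1–18), K9 trimethylated or unmethylated. 10min at 30°C, excitation 295 nm, emission read at 330 nm. Kd from 1:1 binding fit, averaged over three independent data sets.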

H3K9me3 nucleosomes = test: Nucleosome binding by fluorescence anisotropy/polarization; parameters: species or system Xenopus laevis
Method in brief: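 Core nucleosomes assembled from recombinant Xenopus histones on 147 bp 601 DNA, one end 6-carboxyfluorescein-labelled; H3K9me3 mimicked by methyl-lysine analog (H3KC9me3). 5-10 nM nucleosomes titrated with Swi6 in 20mM HEPES pH 7.5, 150mM KCl, 1 mM DTT, 0.01% NP40; 30 min at 24°C; FP at λex 480/λem 530nm. Fit to a two-step model giving Kd1 (Swi6–nucleosome) and Kd2 (scaffolded Swi6–Swi6); n ≥ 3, s.e.m.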

Swi6 [6] = test: Swi6 protein levels in vivo; assay type: cell-based, S. pombe; details: silencing strains; Supplementary Fig. 9
Method in brief: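 Detection with rabbit polyclonal antibodies raised against recombinant Swi6.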

[7] = tested on: ura4+ reporter gene inserted at the pericentromeric imr region; test: ura4+ reporter silencing assay; assay type: cell-based, S. pombe; details: 5-FOA medium, 30°C, 2-3 days; Fig. 4d
Method in brief: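 Strains grown overnight to saturation, adjusted to OD600 of 1 for the most concentrated spot, then 5-fold serial dilutions plated on non-selective YS and on 5-FOA (2 grams/liter) media.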

H3K9me3 tail peptide [8] = target: H3K9me3 tail peptide (UniProt P68431); test: other fluorescence titration + fluorescence polarisation
AUC [9] = target: the molecule itself; test: AUC
AUC [10] = target: the molecule itself; test: AUC; remark: listed apart in the source

For “Swi6-CFP: Swi6 with the CFP tag moved to the C-terminus”, the “sedimentation coefficient compared to CFP-Swi6 (in words)” value (Swi6 [1]) was “lower sedimentation coefficient”.

With “Swi6^WT: major S. pombe HP1 protein, Swi6, wild type” the “sedimentation coefficient, tetramer (S4)” value (Swi6 [2]) was ~ 5.2 S, the “1/Kobsiso, isodesmic self-association of Swi6 dimers (chain elongation)” value (Swi6 [3]; SE and SV global analysis, 8°C, RB: 20mM HEPES pH 7.5, 150mM KCl, 1 mM DTT) was about 70 µM and the “Swi6 dimerization with saturating methylated H3 tail peptide” value (Swi6 [3]; saturating methylated H3 tail peptide, Supplementary Fig. 4) was “weakened”. The “effect of mutating native cysteines on oligomerization” value (Swi6 [4]) was “destabilized oligomerization”, the “effect of mutating native cysteines on H3 peptide binding” value (H3K9me3 tail peptide [5]) was “destabilized oligomerization, H3 peptide binding” and the “effect of mutating native cysteines on nucleosome binding” value (H3K9me3 nucleosomes; Supplementary Fig. 5) was “destabilized oligomerization, H3 peptide binding, and nucleosome binding”.

B1: Swi6^LoopX (natural protein)
chain: MKKGGVRSYRRSSTSKRSVIDDDSEPELPSMTKEAIASHKADSGSSDNEVESDHESKSSSKKLKENAKEEEGGEEEEEDEYVVEKVLKHRMAAAGGGYEYLLKWEGYDDPSDNTWSSEADCSGCKQLIEAYWNEHGGRPEPSKRKRTARPKKPEAKEPSPKSRKTDEDKHDKDSNEKIEDVNEKTIKFADKSQEEFNENGPPSGQPNGHIESDNESKSPSQKESNESEDIQIAETPSNVTPKKKPSPEVPKLPDNRELTVKQVENYDSWEDLVSSIDTIERKDDGTLEIYLTWKNGAISHHPSTITNKKCPQKMLQFYESHLTFRENE
For B1, the Swi6 protein levels (Swi6 [6]) was “not due to reductions in protein levels”, the “silencing of ura4+ reporter” value [7] was “defects in silencing that are comparable to the swi6+ deletion strain” and the “discrimination for the methyl mark in nucleosome binding” value (H3K9me3 nucleosomes; fluorescence anisotropy, Fig. 4a and Supplementary Fig. 8) was “discrimination for the methyl mark was maintained”. For the same molecule, the fold stronger binding than Swi6^WT (H3K9me3 tail peptide [8]) was 6 fold.

B2: Swi6^WT (natural protein, S. pombe, UniProt P40381 1-328, looked up)
chain: MKKGGVRSYRRSSTSKRSVIDDDSEPELPSMTKEAIASHKADSGSSDNEVESDHESKSSSKKLKENAKEEEGGEEEEEDEYVVEKVLKHRMARKGGGYEYLLKWEGYDDPSDNTWSSEADCSGCKQLIEAYWNEHGGRPEPSKRKRTARPKKPEAKEPSPKSRKTDEDKHDKDSNEKIEDVNEKTIKFADKSQEEFNENGPPSGQPNGHIESDNESKSPSQKESNESEDIQIAETPSNVTPKKKPSPEVPKLPDNRELTVKQVENYDSWEDLVSSIDTIERKDDGTLEIYLTWKNGAISHHPSTITNKKCPQKMLQFYESHLTFRENE
For B2, the Kd (AUC [9]) was under 1 nM.

B3: CFP-Swi6 (natural protein, S. pombe, UniProt P40381 1-328, looked up)
chain: MKKGGVRSYRRSSTSKRSVIDDDSEPELPSMTKEAIASHKADSGSSDNEVESDHESKSSSKKLKENAKEEEGGEEEEEDEYVVEKVLKHRMARKGGGYEYLLKWEGYDDPSDNTWSSEADCSGCKQLIEAYWNEHGGRPEPSKRKRTARPKKPEAKEPSPKSRKTDEDKHDKDSNEKIEDVNEKTIKFADKSQEEFNENGPPSGQPNGHIESDNESKSPSQKESNESEDIQIAETPSNVTPKKKPSPEVPKLPDNRELTVKQVENYDSWEDLVSSIDTIERKDDGTLEIYLTWKNGAISHHPSTITNKKCPQKMLQFYESHLTFRENE
For B3, the “fold weaker dimer than Swi6^WT” value (AUC [10]) was about 10 fold.
